Measurements taken from ChEMBL document CHEMBL3259629, “Discovery and optimization of piperidyl-1,2,3-triazole ureas as potent, selective, and in vivo-active inhibitors of α/β-hydrolase domain containing 6 (ABHD6)” (J Med Chem, 2013).

Legend:
[1] = biological target: T1, sn-1-specific diacylglycerol lipase ABHD11 (Mus musculus) (UniProt Q8K4F5); conditions: Neuro2a, 3 nM
T1 sequence (whole entry): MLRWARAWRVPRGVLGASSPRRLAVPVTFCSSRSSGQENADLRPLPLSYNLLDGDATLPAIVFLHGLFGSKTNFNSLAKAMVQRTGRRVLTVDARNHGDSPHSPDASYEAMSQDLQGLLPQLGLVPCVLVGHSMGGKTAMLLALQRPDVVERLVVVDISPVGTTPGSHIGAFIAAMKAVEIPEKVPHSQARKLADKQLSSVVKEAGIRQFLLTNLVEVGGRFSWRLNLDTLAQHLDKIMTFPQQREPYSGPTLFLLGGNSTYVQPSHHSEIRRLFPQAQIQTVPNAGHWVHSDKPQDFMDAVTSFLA

[2] = biological target: T2, Protein ABHD13 (Mus musculus) (UniProt Q80UX8); conditions: Neuro2a, 3 nM
T2 sequence (whole entry): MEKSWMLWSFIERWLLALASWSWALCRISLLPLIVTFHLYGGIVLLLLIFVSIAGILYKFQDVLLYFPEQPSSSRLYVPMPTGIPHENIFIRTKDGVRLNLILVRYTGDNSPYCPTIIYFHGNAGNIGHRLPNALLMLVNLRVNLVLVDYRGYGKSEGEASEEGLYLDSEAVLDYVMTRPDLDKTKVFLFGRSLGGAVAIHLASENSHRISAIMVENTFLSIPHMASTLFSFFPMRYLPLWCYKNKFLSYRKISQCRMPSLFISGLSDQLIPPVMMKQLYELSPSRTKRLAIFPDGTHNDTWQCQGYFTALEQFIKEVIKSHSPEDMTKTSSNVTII

[3] = biological target: T3, Glutamyl-tRNA(Gln) amidotransferase subunit A, mitochondrial (Mus musculus) (UniProt Q9CZN8); conditions: Neuro2a, 3 nM
T3 sequence (whole entry): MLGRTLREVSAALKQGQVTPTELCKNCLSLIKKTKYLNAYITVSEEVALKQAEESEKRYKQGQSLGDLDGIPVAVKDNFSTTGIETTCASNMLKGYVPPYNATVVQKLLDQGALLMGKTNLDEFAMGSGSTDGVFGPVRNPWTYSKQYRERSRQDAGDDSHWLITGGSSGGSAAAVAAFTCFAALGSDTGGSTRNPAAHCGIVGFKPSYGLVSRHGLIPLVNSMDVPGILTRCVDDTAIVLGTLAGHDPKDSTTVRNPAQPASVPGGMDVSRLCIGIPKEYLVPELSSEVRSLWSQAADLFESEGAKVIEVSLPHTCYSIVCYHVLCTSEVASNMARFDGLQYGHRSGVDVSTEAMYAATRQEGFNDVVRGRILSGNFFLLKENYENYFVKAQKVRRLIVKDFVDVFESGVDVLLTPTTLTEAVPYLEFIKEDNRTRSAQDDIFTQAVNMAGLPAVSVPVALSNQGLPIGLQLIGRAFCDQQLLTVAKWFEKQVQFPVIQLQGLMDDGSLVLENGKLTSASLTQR

[4] = biological target: T4, Serine beta-lactamase-like protein LACTB, mitochondrial (Mus musculus) (UniProt Q9EP89); conditions: Neuro2a, 3 nM
T4 sequence (whole entry): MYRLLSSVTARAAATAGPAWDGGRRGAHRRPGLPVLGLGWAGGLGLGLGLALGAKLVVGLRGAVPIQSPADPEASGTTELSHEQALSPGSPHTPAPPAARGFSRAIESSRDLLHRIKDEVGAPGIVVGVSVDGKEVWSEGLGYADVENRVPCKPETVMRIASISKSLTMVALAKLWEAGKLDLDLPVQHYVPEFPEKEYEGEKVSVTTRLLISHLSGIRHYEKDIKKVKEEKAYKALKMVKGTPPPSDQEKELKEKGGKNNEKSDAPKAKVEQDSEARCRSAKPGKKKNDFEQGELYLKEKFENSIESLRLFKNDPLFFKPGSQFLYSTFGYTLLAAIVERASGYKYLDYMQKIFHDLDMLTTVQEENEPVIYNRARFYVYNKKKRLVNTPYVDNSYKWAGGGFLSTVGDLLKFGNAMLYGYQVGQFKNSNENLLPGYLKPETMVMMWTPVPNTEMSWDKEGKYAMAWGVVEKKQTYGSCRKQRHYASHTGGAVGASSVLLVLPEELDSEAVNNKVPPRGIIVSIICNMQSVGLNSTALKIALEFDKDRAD

[5] = biological target: T5, Monoacylglycerol lipase ABHD6 (Mus musculus) (UniProt Q8R2Y0); assay: Inhibition of ABHD6 in FP-rhodamine-labelled mouse brain membrane at 1 nM preincubated for 30 mins followed by FP-rhodamine labelling measured after 30 mins by gel-based competitive ABPP assay; type: tissue-based
T5 sequence (whole entry): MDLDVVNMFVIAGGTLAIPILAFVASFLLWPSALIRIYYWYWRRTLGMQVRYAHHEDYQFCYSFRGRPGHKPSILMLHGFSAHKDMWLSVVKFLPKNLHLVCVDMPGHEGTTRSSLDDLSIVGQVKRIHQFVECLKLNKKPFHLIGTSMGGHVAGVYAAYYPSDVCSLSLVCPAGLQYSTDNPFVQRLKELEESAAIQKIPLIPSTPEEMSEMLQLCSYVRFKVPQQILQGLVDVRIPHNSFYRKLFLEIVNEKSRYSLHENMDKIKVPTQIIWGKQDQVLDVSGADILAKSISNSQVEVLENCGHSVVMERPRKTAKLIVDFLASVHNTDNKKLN
Summary of the method: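 Mouse brain membrane proteome (1 mg/mL) preincubated with compound for 30 min at 37 °C, then labelled with FP-rhodamine or HT-01 (1 μM final) for 30 min at 37 °C. Quenched in SDS loading buffer, run on 10% SDS-PAGE and scanned for in-gel fluorescence. Bands assigned by gel migration.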

[6] = biological target: 1-acylglycerol-3-phosphate O-acyltransferase ABHD5 (Mus musculus) (UniProt Q9DBL9); conditions: Neuro2a, 3 nM
Chain of 1-acylglycerol-3-phosphate O-acyltransferase ABHD5 (Mus musculus) (Q9DBL9 whole entry, looked up): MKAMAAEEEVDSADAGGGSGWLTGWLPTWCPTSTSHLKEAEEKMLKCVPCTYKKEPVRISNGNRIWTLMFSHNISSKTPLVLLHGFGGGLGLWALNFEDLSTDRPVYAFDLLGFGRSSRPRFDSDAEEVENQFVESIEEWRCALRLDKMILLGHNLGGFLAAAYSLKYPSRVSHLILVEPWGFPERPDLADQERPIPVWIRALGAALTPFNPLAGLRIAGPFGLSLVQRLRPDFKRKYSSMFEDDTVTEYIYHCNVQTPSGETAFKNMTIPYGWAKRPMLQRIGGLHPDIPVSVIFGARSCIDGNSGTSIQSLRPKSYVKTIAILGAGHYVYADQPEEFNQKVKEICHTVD

[7] = biological target: T6, Platelet-activating factor acetylhydrolase IB subunit alpha1 (Mus musculus) (UniProt Q61205); conditions: Neuro2a, 3 nM
T6 sequence (whole entry): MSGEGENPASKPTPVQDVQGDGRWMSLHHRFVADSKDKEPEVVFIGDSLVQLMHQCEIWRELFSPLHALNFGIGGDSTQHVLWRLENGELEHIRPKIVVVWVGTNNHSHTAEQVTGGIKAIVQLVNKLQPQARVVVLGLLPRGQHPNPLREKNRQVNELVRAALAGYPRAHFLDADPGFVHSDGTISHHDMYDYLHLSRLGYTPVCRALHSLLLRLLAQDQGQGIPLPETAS

Row | SMILES | inhibition [1] [%] | inhibition [2] [%] | inhibition [3] [%] | inhibition [4] [%] | inhibition [5] [%] | inhibition [6] [%] | inhibition [7] [%]
1 | O=C(O)c1cccc(-c2ccc(-c3cn(C(=O)N4CCCCC4Cc4ccccc4)nn3)cc2)c1 (racemic) | < 50 | < 50 | < 50 | < 50 | 62 | < 50 | < 50
2 | O=C(N1CCCCC1c1ccccc1)n1cc(-c2ccc(-c3cccc(CO)c3)cc2)nn1 (racemic) | < 50 | < 50 | < 50 | < 50 | 29 | < 50 | < 50
3 | O=C(c1cccc(-c2ccc(-c3cn(C(=O)N4CCCCC4c4ccccc4)nn3)cc2)c1)N1CCCCC1 (racemic) | < 50 | < 50 | < 50 | < 50 | 51 | < 50 | < 50
